PubChem BioAssay AID720543 (The Scripps Research Institute Molecular Screening Center, 2013)
“And” between values parts separate entries of the source, which are not always exact repeats. Identical values can stand only once. Out of some 370,000 compounds screened, about 2,000 (0.54%) were called active.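 Rule for the calls: active = inhibition exceeding the mean over every tested compound plus 3 SD (cut at about 30% in these data); inactive = the rest.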 Shown is part of a subset that was picked to be rich in actives. A structure can be active in one record and inactive in another.

Target: (Lyso)-N-acylphosphatidylethanolamine lipase (Mus musculus) (UniProt Q8VD66)
Sequence (Q8VD66 whole entry, looked up): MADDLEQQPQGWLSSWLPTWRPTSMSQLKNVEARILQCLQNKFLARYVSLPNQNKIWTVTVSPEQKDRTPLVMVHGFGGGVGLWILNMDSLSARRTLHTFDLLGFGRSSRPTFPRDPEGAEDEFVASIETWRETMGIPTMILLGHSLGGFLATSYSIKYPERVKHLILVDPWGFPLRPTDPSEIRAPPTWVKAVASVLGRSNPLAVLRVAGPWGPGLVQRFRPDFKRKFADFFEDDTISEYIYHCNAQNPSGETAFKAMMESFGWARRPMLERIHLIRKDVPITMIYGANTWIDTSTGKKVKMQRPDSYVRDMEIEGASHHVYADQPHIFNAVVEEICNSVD
Experiment: ABHD4 inhibitors, primary screen, biochemical, fluorescence polarization, mouse (AID 720543);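 note: 0% = plate median of compound wells and 100% = S159A mutant with DMSO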
Settings: purified mABHD4, FP-Rh probe fluorescence polarization; at 8.92 µM; stronger effect = higher value
In short: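 assay system = mABHD4 protein | compound dosing = single nominal dose of 8.92 µM, 0.89% DMSO final | read-out basis = percent inhibition of probe binding, normalized to plate controls | schedule = Enzyme–compound pre-incubation 45 min, then probe 60 min, both 25 °C | detection = fluorescence polarization, excitation 525 nm, emission 598 nm, BODIPY TMR filters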

inhibition, inactive:
O=C(Nc1cc(Cl)cc(Cl)c1)OCCN1CCCC12CCC(c1ccccc1)CC2 (centres undefined) 2.15%
COc1ccc(OC)c(NC(=O)c2ccc3c(c2)C(=O)N(c2ccc(OC(C)=O)cc2)C3=O)c1 3.91%
COc1ccc(C(C#N)Nc2ccc(C)cc2)cc1 (centres undefined) 0.68%
CCCCOCC1CN(CCCC)S(=O)(=O)c2c(Oc3ccc(F)cc3)cccc2O1 (centres undefined) 4.37%
Cc1ccc(S(=O)(=O)N2CCOCC2)cc1NC(=O)c1ccncc1 -3.76%
Cc1ccc(NC2CCCN(C(=O)CCC3(C)CC3)C2)cc1C (centres undefined) 8.21%
Nc1nc2c(ncn2[C@@H]2O[C@H](C(=O)N[C@@H](Cc3ccccc3)C(=O)NCc3ccccc3)[C@@H](O)[C@H]2O)c(=O)[nH]1 1.72%
CC(C)(C)OC(=O)NCCc1ccccc1/C=C/S(=O)(=O)NCc1ccc(F)cc1 14.8%
CCOC(=O)/C=C/c1ccc(C(F)(F)F)cc1S(=O)(=O)NC(C)(C)C -26.5%
Fc1ccc2nc(COCc3nc4ccc(F)cc4[nH]3)[nH]c2c1 -7.17%
COc1ccc(S(=O)(=O)NC(C)c2ccccc2)cc1C(=O)N1CCCCC1 (centres undefined) 3.07%
CCN1CCN(C(=O)CN(C)S(=O)(=O)c2ccc3ccccc3c2)CC1 4.18%
COc1ccc(C2Nc3ccccc3C(=O)N2Cc2cccs2)cc1COc1c(C)cccc1C (centres undefined) -15.8%
CCC(C)[C@@H](C(=O)OC)N(CCc1cn(Cc2ccccc2)nn1)S(=O)(=O)c1ccccc1Br (some centres undefined) -6.72%
CN(C(=O)CCn1c(=S)oc2ccccc21)C1CCCCC1 0.63%
Cc1cccc(NC(=O)C[C@H]2CC[C@H]3[C@@H](COc4ccc(NC(=O)Nc5ccccc5)cc4C(=O)N3C)O2)c1 7.9%
NC(=O)COc1ccc(/C=N/NC(=O)C2CCCN2S(=O)(=O)c2ccc(Cl)cc2)cc1 (centres undefined) -2.8%
CCN(C(=O)Nc1cccc2ccccc12)c1ccccc1 18.5%
Clc1ccc(-n2c(SC/C=C/c3ccccc3)nnc2-c2ccco2)cc1 -10.5%
COc1ccc(/C=C/c2nnc(NC(=O)C(C)C)s2)cc1 -1.43%
COc1ccnc(C(=O)N2CCC(Oc3cccnc3)CC2)c1 3.41%
OC(c1ccccc1)(c1ccccc1)C1CCN(CCCOc2ccc(-c3ccsc3)cc2)CC1 13.8%
COC(=O)C[C@@H]1CC[C@@H]2[C@H](COc3ccc(NC(=O)c4cccc(F)c4)cc3C(=O)N2C)O1 -0.54%
C/C(=N/N1CCN(Cc2cccc3ccccc23)CC1)c1cccnc1 -2.15%
CC(=O)OCCN1CCCC12CCC(c1ccccc1)CC2 (centres undefined) 0.33%
O=C1CCN(C(=O)Nc2ccccc2)N1 6.15%
O=C(CCCc1ccccc1)NCc1ccccc1 -1.11%
CN1CCN(C(=O)c2cnn(-c3ccccc3)c2NC(=O)c2ccc([N+](=O)[O-])cc2)CC1 -2.86%
CC1CN(/C=C/C(=O)C(F)(F)F)CC(C)O1 (centres undefined) -3.37%
O=C1CC(c2ccccc2)C(c2ccccc2)=NN1 (centres undefined) -2.08%
CC1(C)OC(=O)C2=C(C[C@@H](C3CC3)O[C@H]2CCc2cccc(Cl)c2)O1 -7.3%
CCOc1c(Br)cc(/C=C2\C(=O)N(CCC#N)N=C2C)cc1OC -10.7%
C=CCN1C(=O)[C@@H](CC(=O)NCCCOCCCC)[C@]2(C(=O)OCC)CCCCC/C=C/12 -1.53%
CN1C(=O)C2CC(O)C(SC3CC4C(=O)N(C)C(=O)C4CC3O)CC2C1=O (centres undefined) 4.09%
CC(=O)N(c1ccc2oc(=O)sc2c1)S(=O)(=O)c1ccc(C)cc1 7.97%
Cc1cccc(N2CCN(C(=O)c3ccccc3NC(=O)C3CCCCC3C(=O)O)CC2)c1 (centres undefined) 2.26%
O=C(NCc1cccs1)C1CCCN(S(=O)(=O)c2ccc([N+](=O)[O-])cc2)C1 (centres undefined) 4.68%
CCOC(=O)[C@@]12CCC3=C1N(CCC3)C(=O)[C@H](CC(=O)N1CCN(C(=O)c3ccco3)CC1)C2 2.38%
CC(CNc1ccc([N+](=O)[O-])c2cccnc12)Nc1c([N+](=O)[O-])cc(C(F)(F)F)cc1[N+](=O)[O-] (centres undefined) 3.66%
CN(C)c1ccc(NC(=O)NC2CCCCN(Cc3ccc(Cl)cc3)C2=O)cc1 (centres undefined) 14%
O=C(c1ncn2c1c(=O)[nH]c1ccccc12)N1CCc2ccccc2C1 -9.48%
Cc1ccccc1CS(=O)(=O)Cc1ccc(C(=O)Nc2ccc(Cl)cc2)o1 1.54%
COC(=O)[C@]12C[C@H](CC(=O)NCCCCc3ccccc3)C(=O)N(Cc3ccc4c(c3)OCO4)C1=C[C@H](C(C)(C)C)O[C@@H]2C 0.01%
CCOCCCNC(=O)C(NC(=O)c1ccccc1O)c1ccccc1 (centres undefined) -0.7%
Cc1ccc(F)cc1NC(=O)c1cccc(N(C)C)c1 -2.26%
CC(NC(=O)CCCC1CCCCC1)c1ccc(S(N)(=O)=O)cc1 (centres undefined) -16%
O=C(Nc1cc(F)cc(F)c1)OC1CCC12CCC(c1ccccc1)CC2 (centres undefined) -31.2%
CC(=O)O[C@@]1(C(C)=O)CCC2[C@H]3C=C(C)C4=CC(=O)CC[C@@]4(C)C3CC[C@]21C (some centres undefined) 5.34%
CC(C)(C)NC(=O)NC(=O)COC(=O)Cn1c(C(F)(F)F)nc2ccccc21 1.11%
C#CCN([C@H](C(=O)OC)C(C)CC)S(=O)(=O)c1ccccc1Br (some centres undefined) -0.06%
CCCCC(=O)N[C@@H]1CC[C@@]23CCCN2C(=O)CCC[C@H]3[C@H]1C 3.19%
CCn1c(=O)n2n(c1=O)[C@@]1(C=C3CCCC[C@H]32)N=C(NC(=O)c2ccccc2)N(Cc2ccccc2)[C@H]1Cc1ccccc1 5.91%
CC(=O)Nc1ccc(S(=O)(=O)NC(C)C(=O)OCC(=O)NC2CCCC2)cc1 (centres undefined) -2.25%
Cc1ccccc1NC(=O)CSc1ccc2nnc(-c3ccccn3)n2n1 5.22%
Clc1ccc2nc(CSc3ccccc3)cn2c1 0.19%
COCCCn1c(SCC(=O)Nc2oc(C)c3c(C)n[nH]c(=O)c23)nc2sc3c(c2c1=O)CCC3 -0.16%
CCCNC(=O)Nc1ccc2c(c1)C(=O)N(C)[C@H]1CC[C@H](CC(=O)NCC3CCCCC3)O[C@@H]1CO2 12.2%
CCn1c(/C=C/Nc2ccccc2)[n+](CC)c2ccc(C(=O)OCC(F)(F)F)cc21 -4.64%
Cc1nnsc1C(=O)N/N=C/c1cccc(C(F)(F)F)c1 3.14%
COc1ccccc1Cc1c(-c2ccc(Cl)cc2)nc2ccc(Cl)cn12 -4.24%
CSc1nc2sc3c(c2c(=O)[nH]1)CCc1ccccc1-3 4.16%
COc1ccc(C)cc1NC(=S)Nc1ccccc1SC -1.16%
O=C(/C=C/c1ccc([N+](=O)[O-])cc1)NCCSCc1ccco1 -1.92%
COC(=O)C1CCCCN1C(=O)c1ccc(OC2CCN(C(C)=O)CC2)c(OC)c1 (centres undefined) -4.35%
CCCCc1c(-c2ccc(Br)cc2)ncn1CCc1ccccc1OC -0.8%
CCOc1ccccc1C(=O)N1CCC[C@@H]1C(=O)N1CCC[C@H]1C(=O)NCc1ccccc1 1.14%
COC(=O)[C@]12C[C@H](CC(=O)NCC34CC5CC(CC(C5)C3)C4)C(=O)N(Cc3ccc(Cl)cc3Cl)C1=C[C@H](COCc1ccccc1)O[C@@H]2C 2.69%
COc1cc(/C=C/C(=O)O)cc(S(=O)(=O)Nc2ccccc2C(=O)NCCc2ccccc2)c1OC 6.19%

inhibition, active:
CC(C)(C)C(=O)OCc1nc(-c2ccc(O)c(O)c2)cs1 39.5%
O=c1[nH]n(-c2ccc([N+](=O)[O-])cc2)c(=O)c2ccccc12 59.3%
Brc1ccccc1C1Nc2cccc3cccc(c23)N1 45.1%
c1ccc2sc(NN=C3CCCC3)nc2c1 37.2%
O=C(O)c1ccccc1/C=N/Nc1ccc(S(=O)(=O)Nc2ccc(Cl)cc2)cc1[N+](=O)[O-] 43.8%
Cc1cc(/C=N/Nc2ccc([N+](=O)[O-])cn2)c(C)n1-c1cccc(C(=O)O)c1 45.6%
Cc1cccc(N2CCN(Cc3nc(C4CC4)no3)CC2)n1 53.8%
CCOC(=O)[C@H]1Nc2ccc(Cl)cc2[C@@H]2[C@H]1C1CC(c3ccccc31)N2C(=O)OCc1ccccc1 (some centres undefined) 46.2%
NC1=CC(=O)C(=O)c2cccnc21 59.2%
CCc1ccc(-c2nn(-c3ccccc3)cc2CSC(=N)N)cc1 52.2%
COCCNC(=O)Nc1ccc2nc(-c3ccco3)c(-c3ccco3)nc2c1 50.8%
CN1c2ccc(C=O)c3c(C=O)ccc(c23)N(C)C1(C)C 64.5%
CCCCCCSc1ccc(-c2nc3ccc(Cl)cn3c2NCc2ccccc2)cc1 30.7%
Cc1c(CC(=O)N2CCN(C(=O)C3COc4ccccc4O3)CC2)c(=O)oc2c(O)c(O)ccc12 (centres undefined) 31.1%
CC[C@@H]1Cc2cc(O)ccc2C2=C1c1ccc(O)cc1C[C@H]2CC 35.5%

inhibition, 9.75% (inactive) and 31.2% (active):
CCN1C(=O)/C(=C2/Sc3ccccc3N2CCCS(=O)(=O)O)SC1=S
